# Laboratory results as given in article PMC6226357 (Breast cancer research and treatment, 2018).
# Like-named read-outs stand apart in the source and are kept apart here.
# Experiments:
# [1] = test system: H16N2 (AR-/PR-/low ER expression); conditions: higher potency/efficacy than enzalutamide; cited from earlier work
# [2] = Pharmacokinetics after a single dose of seviteronel; assay type: in vivo, human
# Outline: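 Women took a single oral dose as 150-mg tablets. Blood was drawn before dosing and at 0.5, 1, 2, 4, 6, 8 and 24 h afterward. Plasma drug was measured by LC-MS/MS, with a lower limit of quantification of 20 ng/mL (0.05 uM). Parameters were derived by noncompartmental analysis.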
# [3] = test system: women with locally advanced or metastatic TNBC or ER+ breast cancer; assay: Phase 1 safety and tolerability: treatment-emergent adverse events and DLT; assay type: in vivo, human
# [4] = test system: tamoxifen-resistant MCF7 xenograft; conditions: tamoxifen-resistant MCF7 mouse xenograft, compared to enzalutamide; cited from earlier work
# [5] = test system: women with locally advanced or metastatic TNBC or ER+ breast cancer; assay: Treatment duration, discontinuations and dose modifications; assay type: in vivo, human; conditions: all dose cohorts; Twenty-one percent
# Outline: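 Dosing was oral, once daily, in continuous 28-day cycles. Drug was stopped for loss of clinical benefit, an adverse event precluding further participation, or withdrawal of consent. Toxicity was graded by NCI CTCAE v4.03. Evaluations were every two weeks in Cycle 1, then monthly through the end-of-treatment visit.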
# [6] = test system: MDA-MB-453 cells (ER−/AR+); conditions: higher potency/efficacy than enzalutamide; cited from earlier work
# [7] = test system: MCF7 (ER+/low AR expression); conditions: higher potency/efficacy than enzalutamide; cited from earlier work
# [8] = test system: unresectable locally advanced or metastatic breast cancer; assay: Efficacy: clinical benefit rate and tumor response; assay type: in vivo, human
# Outline: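 Women with triple-negative or postmenopausal ER+/HER2− unresectable locally advanced or metastatic disease took oral 150-mg tablets once daily in continuous 28-day cycles, in de-escalating cohorts. Imaging used bone scan, CT and/or MRI matching the baseline modality, every 2 months in year one and every 3 months thereafter. Clinical benefit was stable disease, partial or complete response (RECIST 1.1), scored at 16 weeks for TNBC and 24 weeks for ER+.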
# [9] = test system: AR, wild-type and mutated forms (e.g., F876L and T877A); conditions: cited from earlier work
# [10] = test system: tamoxifen-resistant MCF7 cells (TAMR); conditions: higher potency/efficacy than enzalutamide; cited from earlier work
# [11] = test system: CYP17 lyase versus CYP17 17-α hydroxylase; conditions: cited from earlier work
# metastatic breast cancer = conditions: cited from earlier work
# estradiol = conditions: cited from earlier work
# [12] = randomized phase 2, metastatic ER+ breast cancer, N = 297
# [13] = phase 2 TBCRC011, AR+ (ER−/PR−) metastatic breast cancer, N = 26
# [14] = MDV3100-11, AR+ TNBC, N = 118, intent to treat AR > 0%, ref (12)
structure (smiles),measurement,setting,value
CC(C)[C@](O)(c1ccc2cc(OC(F)F)c(OC(F)F)cc2c1)c1c[nH]nn1 [Seviteronel],Cellular proliferation,[1],inhibited
same,half-life,"[2]; female, human, plasma, oral, 750 mg, Half-life, single dose, across 450, 600, 750 mg",6.4 to 8.4 h
same,Dose relationship of peak and trough plasma concentrations and AUC,"[2]; single dose, 450-750 mg, women",dose-proportional relationship
same,Relationship between exposure and body surface area and body mass index,[2]; three dose levels combined,moderate relationship
same,Deaths reported,"[3]; all considered unrelated to study drug (disease progression n=2, hepatic failure n=1, ischemic stroke n=1)",4
same,"Fatigue, AE incidence","[3]; female, human, in vivo",37%
same,"Nausea, AE incidence","[3]; female, human, in vivo",42%
same,Subjects with SAE Gr 3 or greater,"[3]; female, human, in vivo",12 subjects
same,"Tremor, AE incidence","[3]; female, human, in vivo",42%
same,"Vomiting, AE incidence","[3]; female, human, in vivo",37%
same,Recommended phase 2 dose (RP2D) in women,"[3]; female, human, in vivo, po",450 mg QD
same,Hepatic transaminase elevation,[3]; in vivo,not associated with hepatic transaminase elevation
same,Hypokalemia,[3]; in vivo,not seen
same,"Serious adverse events (SAE) Gr 3 or greater, number of events",[3]; in vivo,Fifteen
same,Tolerability,"[3]; in vivo, po",generally well tolerated
same,Survival,[4],increased survival
same,Tumor growth,[4],inhibited tumor growth
same,Subjects with a dose reduction due to an AE,[5],4/19
same,DHT-stimulated growth,[6],inhibited
same,Estrogen-stimulated proliferation and cell growth in a soft agar assay,[7],inhibited
same,Subjects reaching at least CBR16,"[8]; 450 mg QD cohort (RP2D), 2 TNBC CBR16 and 2 ER+ CBR24",4 of 7
same,Subjects reaching CBR24 (24-week clinical benefit rate),"[8]; across dose groups, 2 of 19 subjects",11%
same,Subjects reaching at least CBR16 (16-week clinical benefit rate),"[8]; across dose groups, Five of 19 subjects",26.3%
same,Objective tumor responses,[8]; all dose cohorts,no objective tumor responses
same,AR inhibition mechanism,[9],competitive antagonism
same,Growth of tamoxifen-resistant MCF7 cells,[10],inhibited
same,Selectivity for CYP17 lyase versus CYP17 17-α hydroxylase inhibition,[11],approximately 10 fold
C[C@]12CC[C@H](O)CC1=CC[C@@H]1[C@@H]2CC[C@]2(C)C(c3cccnc3)=CC[C@@H]12 [abiraterone],24-month CBR,"metastatic breast cancer; metastatic AR+ TNBC, N = 30, evaluable AR ≥ 10%",20%
same,24-month CBR,"metastatic breast cancer; metastatic ER+/AR+ breast cancer, N = 32, evaluable AR ≥ 1%",22%
same,Median PFS,metastatic breast cancer; [12],3.7 months
CC(O)(CS(=O)(=O)c1ccc(F)cc1)C(=O)Nc1ccc(C#N)c(C(F)(F)F)c1 (stereo not shown) [bicalutamide],24-week CBR,metastatic breast cancer; [13],19%
same,Median progression-free survival (PFS),metastatic breast cancer; [13],12 weeks
same,Objective responses,metastatic breast cancer; [13],no objective responses
CNC(=O)c1ccc(N2C(=S)N(c3ccc(C#N)c(C(F)(F)F)c3)C(=O)C2(C)C)cc1F [enzalutamide],Increase in estradiol,estradiol; given in combination with anastrozole,40%
same,Increase in estradiol,estradiol; given in combination with exemestane,13%
same,16-week CBR,metastatic breast cancer; [14],25%
same,24-week CBR,metastatic breast cancer; [14],20%
same,Median PFS,metastatic breast cancer; [14],12.6 weeks
C=C1C[C@@H]2[C@H](CC[C@]3(C)C(=O)CC[C@@H]23)[C@@]2(C)C=CC(=O)C=C12 [exemestane],Median PFS,metastatic breast cancer; [12],3.7 months
N#Cc1ccc(C(c2ccc(C#N)cc2)n2cncn2)cc1 [letrozole],Decline in estradiol,"estradiol; postmenopausal women with ER+ BC, by 3 months of treatment",approximately 36%
